PMC3833035 (Blood, 2011)
“Also recorded” adds a separate entry of the source. No end group written: not given here.

Key:
[1] = system: Siglec-9 expression on granulocytes; assay: Induction of Siglec-9 expression on granulocytes; assay type: cell-based, human; details: FMLP 0.5 and 5 μg/mL, FACS, MFI, n = 4; for Siglec-9 up-regulation on granulocytes, 2 h: TNF-α 10 and 200 U/mL, LPS 10 and 100 ng/mL
Summary of the method: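 Leukocytes from four healthy volunteers were prepared by red-cell lysis of whole blood. Treatments were FMLP (0.5 or 5 μg/mL, 5 min or 2 h), TNF-α (10 or 200 U/mL, 2 h) or LPS (10 or 100 ng/mL, 2 h); untreated cells were controls. Cells were stained with anti-Siglec-9 mAb (3G6 as control), then Alexa546 anti-mouse IgG. Granulocytes were gated by FITC-anti-CD66b and read by flow cytometry as MFI minus control-antibody MFI, mean ± SEM.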

[2] = system: human granulocyte binding to inflamed synovial vessels; assay: Granulocyte binding to vessels in inflamed synovia; assay type: cell-based; details: TNF-α 200 U/mL, 2 h; granulocytes from three donors
Summary of the method: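 Percoll-purified granulocytes from three donors were incubated 2 h with TNF-α (200 U/mL) or left untreated. They were then pre-treated 30 min with anti-Siglec-9 or control antibodies. Cells were bound to frozen sections of inflamed human synovium under rotation for 30 min, then glutaraldehyde-fixed. Vessel-bound cells were counted and expressed as % of control-mAb binding (100%), mean ± SEM.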

[3] = system: recombinant or affinity purified human VAP-1; assay: Surface plasmon resonance; assay type: binding
[4] = molecular target: Vascular Adhesion Protein-1 (VAP-1), human, recombinant (human) (UniProt Q16853); assay: SPR
UniProt Q16853, sequence (Q16853 whole entry): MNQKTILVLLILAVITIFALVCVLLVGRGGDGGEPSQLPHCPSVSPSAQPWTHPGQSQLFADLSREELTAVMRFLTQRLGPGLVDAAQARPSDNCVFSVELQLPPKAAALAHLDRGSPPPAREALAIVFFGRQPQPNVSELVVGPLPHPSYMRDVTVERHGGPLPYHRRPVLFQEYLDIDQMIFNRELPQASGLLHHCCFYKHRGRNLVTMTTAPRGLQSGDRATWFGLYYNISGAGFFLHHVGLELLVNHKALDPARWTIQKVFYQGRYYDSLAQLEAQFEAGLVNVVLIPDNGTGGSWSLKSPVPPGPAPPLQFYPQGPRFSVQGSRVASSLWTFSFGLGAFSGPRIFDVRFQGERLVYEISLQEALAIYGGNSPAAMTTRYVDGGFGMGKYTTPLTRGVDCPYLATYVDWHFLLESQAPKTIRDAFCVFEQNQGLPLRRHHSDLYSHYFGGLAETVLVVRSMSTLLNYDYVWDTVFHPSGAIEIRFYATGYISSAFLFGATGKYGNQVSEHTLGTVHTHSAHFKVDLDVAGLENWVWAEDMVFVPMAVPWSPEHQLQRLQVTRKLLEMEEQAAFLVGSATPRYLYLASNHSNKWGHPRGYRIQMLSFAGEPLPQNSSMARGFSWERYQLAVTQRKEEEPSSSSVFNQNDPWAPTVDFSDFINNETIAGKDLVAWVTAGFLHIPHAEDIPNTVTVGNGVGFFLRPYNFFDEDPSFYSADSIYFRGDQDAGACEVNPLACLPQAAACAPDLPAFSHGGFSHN

[5] = system: VAP-1 (wild type mice bearing melanoma xenografts); assay type: in vivo, mouse
Summary of the method: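 Wild-type mice received B16 melanoma cells in the neck area and were used 11 days later. 68Ga-DOTA-peptide was injected i.v., then dynamic PET ran 60 min (OSEM2D reconstruction). SUV is ROI radioactivity concentration divided by injected activity per body weight, corrected for tail residue. A separate group got 500-fold molar excess of unlabeled peptide co-injected. Blood, urine and organs were then excised, weighed and gamma-counted.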

[6] = system: VAP-1 negative knockout mice bearing melanoma xenografts; assay type: in vivo, mouse; details: KO 60 min; i.v.; ex vivo; mean ± SD, n = 2
Summary of the method: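 VAP-1 knockout mice received B16 melanoma cells in the neck area and were used 11 days later. 68Ga-DOTA-Siglec-9 peptide was given i.v. (7.8 ± 2.3 MBq, as stated for tumor-bearing mice). Blood, urine and organs were excised, weighed and gamma-counted. Uptake is given as SUV: tissue radioactivity concentration divided by injected radioactivity per body weight.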

VAP-1 in melanoma tumor = assay: Digital autoradiography of tumor cryosections; assay type: in vivo, mouse; details: i.v. 3.0 ± 0.4 MBq, 15 min
Summary of the method: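 B16 melanoma cells were inoculated abdominally, and mice were used 11 days later. Mice received 68Ga-labelled DOTA test peptide i.v. (3.0 ± 0.4 MBq) and were killed after 15 min. Tumour cryosections went to digital autoradiography as PSL/mm2. ROIs covered VAP-1-positive and VAP-1-negative areas, set by anti-mouse VAP-1 staining of adjacent sections. Background was subtracted and values normalised to muscle; four mice, mean ± SD.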

human VAP-1 (KOTG mice) = assay type: in vivo, human (transgene in mouse)
Summary of the method: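 Ear inflammation was induced with 4 drops of 5% (w/v) DNCB in acetone on the right ear, one day before imaging. Mice were VAP-1 KO, or KOTG (mouse VAP-1-deficient, with human VAP-1 on endothelium under the Tie-1 promoter). 68Ga-DOTA-peptide was given i.v. (KO 7.4 ± 1.8, KOTG 7.5 ± 3.0 MBq). Dynamic PET ran 30 min (OSEM2D), read as SUV, and was checked by ex vivo gamma counting of excised tissues.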

[7] = system: site of inflammation (VAP-1); assay: PET imaging, rats with turpentine-induced sterile inflammation; assay type: in vivo, rat (Sprague-Dawley)
Summary of the method: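 Sprague-Dawley rats received turpentine oil s.c. in the upper neck, and 24 h later 68Ga-labelled DOTA test peptide i.v. (18.4 ± 3.1 MBq). A 60 min list-mode PET scan was reconstructed by OSEM3D, with blood sampled during imaging. ROIs covered inflammation, muscle, organs and bladder. SUV was ROI concentration divided by injected activity per body weight, corrected for tail residue. Excised organs were then gamma-counted as SUV; three animals.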

mouse VAP-1 = assay: Adhesion of CHO-Siglec-E cells to CHO cells transfected with mouse VAP-1; assay type: cell-based; details: CHO-Siglec-E or mock; Supplemental Figure 1
Summary of the method: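 CHO cells expressing mouse VAP-1, or mock CHO, were grown to confluence in 96-well plates and blocked with PBS/1% BSA. CFSE-labelled CHO-Siglec-E cells (2 × 10^5) were added for 30 min at 37°C. After nine washes, adherence was read by fluorometer, and the wells were imaged by microscope.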

VAP-1 = details: tyrosine 471 of VAP-1 and Arg293 in Siglec-10; ref [6]; cited from earlier work
[8] = WT 60 min, i.v., ex vivo, mean ± SD, n = 3

tumor necrosis factor-α [TNF-α]
Siglec-9 up-regulation on granulocytes, 2 h [1]: significant up-regulation of Siglec-9 after 2 h
granulocyte binding to inflamed synovial vasculature after TNF-α [2]: significantly increased granulocyte binding to synovial vasculature

CARLSLSWRGLTLCPS [wild type peptide]
binding to recombinant VAP-1 (SPR) ([3]; Biacore X, CM5 chip, immobilized VAP-1, wild type peptide at 0-400 μM): bound to recombinant VAP-1

mutated Siglec-9 peptide: mutated Siglec-9 peptide, in which both arginines were mutated to alanines (CAALSLSWAGLTLCPS; also: cyclic peptide, ring type not given here)
binding to recombinant VAP-1 (SPR), double arginine mutant ([3]; both arginines mutated to alanines, data not shown): failed to bind recombinant VAP-1

cyclic Siglec-9-like peptide without Arg290 (P1_noArg290) (from UniProt Q9Y336 283-297)
percent reduction of binding against the wild type peptide [4]: 42%

lipopolysaccharide [LPS]
Siglec-9 up-regulation on granulocytes, 2 h [1]: significant up-regulation of Siglec-9 after 2 h

cyclic Siglec-9-like peptide without Arg284 (P1_noArg284) (from UniProt Q9Y336 283-297)
percent reduction of binding against the wild type peptide [4]: 66%

formyl-methyl-leucine-phenylalanine [FMLP]
Siglec-9 up-regulation on granulocytes, 2 h [1]: further up-regulation was seen after 2 h; also recorded: roughly two-fold after 2 h
Siglec-9 up-regulation on granulocytes, 5 min ([1]; 5 min): slightly up-regulated Siglec-9 expression already after 5 min; also recorded: slight up-regulation was already seen after 5 min

CARLSLSWRGLTLCPSK [^68Ga-DOTA-peptide]
uptake in kidney (SUV), WT [5, 8]: 5.10 ± 0.86 standardized uptake values
uptake in liver (SUV), WT [5, 8]: 1.82 ± 0.25 standardized uptake values
uptake in lung (SUV), WT [5, 8]: 0.69 ± 0.21 standardized uptake values
uptake in muscle (SUV), WT [5, 8]: 0.21 ± 0.07 standardized uptake values
uptake in small intestine (SUV), WT [5, 8]: 0.59 ± 0.16 standardized uptake values
uptake in tumour (SUV), WT [5, 8]: 0.56 ± 0.12 standardized uptake values
accumulation at tumor site (PET) ([5]; i.v. 7.8 ± 2.3 MBq, B16 melanoma, wild type mice): accumulated at the tumor site
uptake in blood (SUV), KO [6]: 0.25 ± 0.01 standardized uptake values
uptake in kidney (SUV), KO [6]: 7.78 ± 1.47 standardized uptake values
uptake in liver (SUV), KO [6]: 0.97 ± 0.07 standardized uptake values
uptake in muscle (SUV), KO [6]: 0.04 ± 0.01 standardized uptake values
uptake in small intestine (SUV), KO [6]: 0.08 ± 0.01 standardized uptake values
uptake in tumour (SUV), KO [6]: 0.20 ± 0.02 standardized uptake values
distribution of radioactivity within tumor (VAP-1 in melanoma tumor): radioactivity concentrated in the periphery of the tumor
detection of inflammation in the mouse (PET) (human VAP-1 (KOTG mice); DNCB ear skin inflammation, Supplemental Figure 2): able to detect inflammation in the mouse
signals in many organs, KOTG vs KO mice (human VAP-1 (KOTG mice); i.v. 7.5 ± 3.0 MBq (KOTG), 7.4 ± 1.8 MBq (KO), Supplemental Table 2): detects human VAP-1 in many organs realized as higher signals than in KO mice
accumulation at sites of inflammation vs muscle (PET) ([7]; i.v. 18.4 ± 3.1 MBq, 5-10 min, 24 h after turpentine, rat): quickly and preferentially accumulated at the sites of inflammation (5-10 min) in comparison to the muscle; also recorded: clearly seen at the site of inflammation (I) but not in the surrounding muscle
elimination route ([7]; i.v., PET): eliminated rapidly via kidneys to the urinary bladder

B1: Siglec-E: mouse molecule corresponding to human Siglec-9, expressed on CHO cells (protein)
chain: QNPQEVFTLNVERKVVVQEGLCVLVPCNFSYLKKRLTDWTDSDPVHGFWYREGTDRRKDSIVATNNPIRKAVKETRNRFFLLGDPWRNDCSLNIREIRKKDAGLYFFRLERGKTKYNYMWDKMTLVVTALTNTPQILLPETLEAGHPSNLTCSVPWDCGWTAPPIFSWTGTSVSFLSTNTTGSSVLTITPQPQDHGTNLTCQVTLPGTNVSTRMTIRLNVSYAPKNLTVTIYQGADSVSTILKNGSSLPISEGQSLRLICSTDSYPPANLSWSWDNLTLCPSKLSKPGLLELFPVHLKHGGVYTCQAQHALGSQHISLSLSPQSSATLSEMMMGTFVGSGVTALLFLSVCILLLAVRSYRRKPARPAVVAPHPDALKVSVSQNPLVESQADDSSEPLPSILEAAPSSTEEEIHYATLSFHEMKPMNLWGQQDTTTEYSEIKFPQRTAWP
adhesion of Siglec-E cells to mouse VAP-1 cells (mouse VAP-1): no VAP-1-Siglec-E mediated adhesion was detected

B2: Siglec-10: lymphocyte ligand for VAP-1 (protein, UniProt Q96LC7 17-697, looked up)
Sialic acid-binding Ig-like …: MDGRFWIRVQESVMVPEGLCISVPCSFSYPRQDWTGSTPAYGYWFKAVTETTKGAPVATNHQSREVEMSTRGRFQLTGDPAKGNCSLVIRDAQMQDESQYFFRVERGSYVRYNFMNDGFFLKVTALTQKPDVYIPETLEPGQPVTVICVFNWAFEECPPPSFSWTGAALSSQGTKPTTSHFSVLSFTPRPQDHNTDLTCHVDFSRKGVSAQRTVRLRVAYAPRDLVISISRDNTPALEPQPQGNVPYLEAQKGQFLRLLCAADSQPPATLSWVLQNRVLSSSHPWGPRPLGLELPGVKAGDSGRYTCRAENRLGSQQRALDLSVQYPPENLRVMVSQANRTVLENLGNGTSLPVLEGQSLCLVCVTHSSPPARLSWTQRGQVLSPSQPSDPGVLELPRVQVEHEGEFTCHARHPLGSQHVSLSLSVHYSPKLLGPSCSWEAEGLHCSCSSQASPAPSLRWWLGEELLEGNSSQDSFEVTPSSAGPWANSSLSLHGGLSSGLRLRCEAWNVHGAQSGSILQLPDKKGLISTAFSNGAFLGIGITALLFLCLALIIMKILPKRRTQTETPRPRFSRHSTILDYINVVPTAGPLAQKRNQKATPNSPRTPLPPGAPSPESKKNQKKQYQLPSFPEPKSSTQAPESQESQEELHYATLNFPGVRPRPEARMPKGTQADYAEVKFQ
dependence of Siglec-10/VAP-1 interaction on enzymatic activity (VAP-1): completely dependent on the enzymatic activity of VAP-1
